Measured values from ChEMBL document CHEMBL5303300, “EUbOPEN Chemogenomics Library - Multiplex” (2023).
Several values for one entry are separate records, joined by “and”; a condition that tells them apart may be missing. Equal entries are not always repeated.

Columns and labels:
Type in all cases: toxicity, cell-based
Fibroblast = assay: Multiplex assay against human fibroblast; conditions: number of replicates 2
Summary of the method: (§1)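 Tubulin, mitochondrial-mass and membrane-permeability phenotypes are per cents of healthy-nucleus cells. Cells were gated by CellPathfinder machine learning into Hoechst high-intensity objects or normal cells, normal cells into healthy, pyknosed or fragmented nuclei, and pyknosed cells into mitotic or apoptotic. Before that, live cells stained at seeding with Hoechst33342, BioTracker Green Microtubule Cytoskeleton Dye, MitoTracker Red and Annexin V Alexa Fluor 680 were imaged on a CQ1 microscope at 37°C and 5% CO2 after compound addition.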

HEK-293T = assay: Multiplex assay against HEK293T; conditions: human, number of replicates 2; summary of the method: as §1
U2OS = assay: Multiplex assay against U2OS; conditions: human, number of replicates 2; summary of the method: as §1
[1] = 12 h, 1 µM, compound concentration 1 uM
[2] = 12 h, 10 µM, compound concentration 10 uM
[3] = 24 h, 1 µM, compound concentration 1 uM
[4] = 24 h, 10 µM, compound concentration 10 uM
[5] = 48 h, 1 µM, compound concentration 1 uM
[6] = 48 h, 10 µM, compound concentration 10 uM

## C[C@@H](Oc1cc(-n2cnc3ccc(OC4CCN(C)CC4)cc32)sc1C(N)=O)c1ccccc1Cl [GSK-579289A]
Fibroblast; [1]
  Population Apoptotic (%): 45% and 36%
  Population Fragmented Nuclei (%): 21% and 15%
  Population Healthy Nuclei (%): 62% and 60%
  Population Hoechst High Intensity Objects (%): 0%
  Population Membrane Permeable-Phenotype (%): 7% and 10%
  Population Mitochondria Different-Phenotype (%): 1% and 3%
  Population Mitotic Cells (%): 54% and 63%
  Population Normal (%): 99% and 100%
  Population Pyknosed Nuclei (%): 15% and 24%
  Population Tubulin-Different-Phenotype (%): 40% and 48%
  Total Cell Count: 296 and 182
Fibroblast; [2]
  Population Apoptotic (%): 40% and 46%
  Population Fragmented Nuclei (%): 13% and 23%
  Population Healthy Nuclei (%): 60% and 59%
  Population Hoechst High Intensity Objects (%): 0%
  Population Membrane Permeable-Phenotype (%): 5% and 13%
  Population Mitochondria Different-Phenotype (%): 12% and 13%
  Population Mitotic Cells (%): 59% and 53%
  Population Normal (%): 100%
  Population Pyknosed Nuclei (%): 26% and 17%
  Population Tubulin-Different-Phenotype (%): 84% and 85%
  Total Cell Count: 323 and 282
Fibroblast; [3]
  Population Apoptotic (%): 54% and 58%
  Population Fragmented Nuclei (%): 18% and 23%
  Population Healthy Nuclei (%): 63% and 57%
  Population Hoechst High Intensity Objects (%): 1% and 0%
  Population Membrane Permeable-Phenotype (%): 3% and 2%
  Population Mitochondria Different-Phenotype (%): 3% and 5%
  Population Mitotic Cells (%): 45% and 41%
  Population Normal (%): 98% and 99%
  Population Pyknosed Nuclei (%): 18% and 19%
  Population Tubulin-Different-Phenotype (%): 43% and 40%
  Total Cell Count: 282 and 205
Fibroblast; [4]
  Population Apoptotic (%): 79% and 73%
  Population Fragmented Nuclei (%): 16% and 25%
  Population Healthy Nuclei (%): 46% and 50%
  Population Hoechst High Intensity Objects (%): 0%
  Population Membrane Permeable-Phenotype (%): 2% and 6%
  Population Mitochondria Different-Phenotype (%): 38% and 39%
  Population Mitotic Cells (%): 20% and 26%
  Population Normal (%): 100% and 99%
  Population Pyknosed Nuclei (%): 37% and 23%
  Population Tubulin-Different-Phenotype (%): 88% and 92%
  Total Cell Count: 281 and 274
Fibroblast; [5]
  Population Apoptotic (%): 65% and 85%
  Population Fragmented Nuclei (%): 21% and 25%
  Population Healthy Nuclei (%): 64% and 61%
  Population Hoechst High Intensity Objects (%): 1% and 0%
  Population Membrane Permeable-Phenotype (%): 4%
  Population Mitochondria Different-Phenotype (%): 2% and 5%
  Population Mitotic Cells (%): 34% and 14%
  Population Normal (%): 98% and 99%
  Population Pyknosed Nuclei (%): 14% and 12%
  Population Tubulin-Different-Phenotype (%): 44% and 38%
  Total Cell Count: 307 and 222
Fibroblast; [6]
  Population Apoptotic (%): 97% and 94%
  Population Fragmented Nuclei (%): 18% and 24%
  Population Healthy Nuclei (%): 22% and 18%
  Population Hoechst High Intensity Objects (%): 1% and 0%
  Population Mitochondria Different-Phenotype (%): 46% and 48%
  Population Mitotic Cells (%): 2% and 5%
  Population Normal (%): 98% and 99%
  Population Pyknosed Nuclei (%): 58% and 57%
  Population Tubulin-Different-Phenotype (%): 77% and 93%
  Total Cell Count: 199 and 171
HEK-293T; [1]
  Population Apoptotic (%): 49% and 50%
  Population Fragmented Nuclei (%): 4% and 2%
  Population Healthy Nuclei (%): 79% and 81%
  Population Hoechst High Intensity Objects (%): 7% and 8%
  Population Membrane Permeable-Phenotype (%): 8% and 3%
  Population Mitochondria Different-Phenotype (%): 27% and 24%
  Population Mitotic Cells (%): 50%
  Population Normal (%): 93% and 91%
  Population Pyknosed Nuclei (%): 16%
  Population Tubulin-Different-Phenotype (%): 88% and 90%
  Total Cell Count: 686 and 707
HEK-293T; [2]
  Population Apoptotic (%): 72% and 75%
  Population Fragmented Nuclei (%): 2% and 1%
  Population Healthy Nuclei (%): 79% and 84%
  Population Hoechst High Intensity Objects (%): 19% and 10%
  Population Membrane Permeable-Phenotype (%): 7% and 3%
  Population Mitochondria Different-Phenotype (%): 69% and 73%
  Population Mitotic Cells (%): 27% and 25%
  Population Normal (%): 80% and 89%
  Population Pyknosed Nuclei (%): 17% and 13%
  Population Tubulin-Different-Phenotype (%): 82% and 85%
  Total Cell Count: 381 and 356
HEK-293T; [3]
  Population Apoptotic (%): 41% and 65%
  Population Fragmented Nuclei (%): 1% and 3%
  Population Healthy Nuclei (%): 75%
  Population Hoechst High Intensity Objects (%): 8% and 7%
  Population Membrane Permeable-Phenotype (%): 2% and 0%
  Population Mitochondria Different-Phenotype (%): 55% and 62%
  Population Mitotic Cells (%): 58% and 34%
  Population Normal (%): 91% and 92%
  Population Pyknosed Nuclei (%): 22% and 21%
  Population Tubulin-Different-Phenotype (%): 93% and 95%
  Total Cell Count: 585 and 584
HEK-293T; [4]
  Population Apoptotic (%): 78% and 69%
  Population Fragmented Nuclei (%): 7% and 6%
  Population Healthy Nuclei (%): 75% and 79%
  Population Hoechst High Intensity Objects (%): 23% and 16%
  Population Membrane Permeable-Phenotype (%): 1%
  Population Mitochondria Different-Phenotype (%): 88% and 75%
  Population Mitotic Cells (%): 21% and 30%
  Population Normal (%): 76% and 84%
  Population Pyknosed Nuclei (%): 16% and 14%
  Population Tubulin-Different-Phenotype (%): 66% and 80%
  Total Cell Count: 362 and 350
HEK-293T; [5]
  Population Apoptotic (%): 68% and 63%
  Population Fragmented Nuclei (%): 3% and 4%
  Population Healthy Nuclei (%): 85% and 83%
  Population Hoechst High Intensity Objects (%): 6% and 13%
  Population Membrane Permeable-Phenotype (%): 1% and 0%
  Population Mitochondria Different-Phenotype (%): 67%
  Population Mitotic Cells (%): 31% and 36%
  Population Normal (%): 93% and 86%
  Population Pyknosed Nuclei (%): 10% and 11%
  Population Tubulin-Different-Phenotype (%): 89% and 90%
  Total Cell Count: 471 and 559
HEK-293T; [6]
  Population Apoptotic (%): 67% and 73%
  Population Fragmented Nuclei (%): 12% and 11%
  Population Healthy Nuclei (%): 61% and 68%
  Population Hoechst High Intensity Objects (%): 20% and 22%
  Population Membrane Permeable-Phenotype (%): 4% and 3%
  Population Mitochondria Different-Phenotype (%): 78% and 68%
  Population Mitotic Cells (%): 32% and 26%
  Population Normal (%): 79% and 77%
  Population Pyknosed Nuclei (%): 26% and 19%
  Population Tubulin-Different-Phenotype (%): 55% and 65%
  Total Cell Count: 453 and 440
U2OS; [1]
  Population Apoptotic (%): 100% and 47%
  Population Fragmented Nuclei (%): 4% and 6%
  Population Healthy Nuclei (%): 78%
  Population Hoechst High Intensity Objects (%): 0%
  Population Membrane Permeable-Phenotype (%): 24% and 17%
  Population Normal (%): 100% and 99%
  Population Pyknosed Nuclei (%): 16% and 15%
  Population Tubulin-Different-Phenotype (%): 33% and 43%
U2OS; [2]
  Population Apoptotic (%): 78% and 61%
  Population Fragmented Nuclei (%): 9% and 23%
  Population Healthy Nuclei (%): 64% and 47%
  Population Hoechst High Intensity Objects (%): 2% and 0%
  Population Membrane Permeable-Phenotype (%): 55% and 27%
  Population Mitochondria Different-Phenotype (%): 69% and 72%
  Population Mitotic Cells (%): 22% and 38%
  Population Normal (%): 97% and 100%
  Population Pyknosed Nuclei (%): 26% and 28%
  Population Tubulin-Different-Phenotype (%): 97% and 95%
U2OS; [3]
  Population Apoptotic (%): 100% and 78%
  Population Fragmented Nuclei (%): 9% and 4%
  Population Healthy Nuclei (%): 84% and 76%
  Population Hoechst High Intensity Objects (%): 0%
  Population Membrane Permeable-Phenotype (%): 14% and 23%
  Population Mitotic Cells (%): 0% and 21%
  Population Normal (%): 100% and 99%
  Population Pyknosed Nuclei (%): 6% and 18%
  Population Tubulin-Different-Phenotype (%): 33% and 46%
U2OS; [4]
  Population Apoptotic (%): 78% and 81%
  Population Fragmented Nuclei (%): 8% and 5%
  Population Healthy Nuclei (%): 41% and 52%
  Population Hoechst High Intensity Objects (%): 4% and 0%
  Population Membrane Permeable-Phenotype (%): 52% and 83%
  Population Mitochondria Different-Phenotype (%): 84% and 67%
  Population Mitotic Cells (%): 21% and 18%
  Population Normal (%): 95% and 99%
  Population Pyknosed Nuclei (%): 50% and 41%
  Population Tubulin-Different-Phenotype (%): 100% and 98%
U2OS; [5]
  Population Apoptotic (%): 95% and 75%
  Population Healthy Nuclei (%): 60% and 55%
  Population Hoechst High Intensity Objects (%): 0%
  Population Membrane Permeable-Phenotype (%): 33% and 19%
  Population Normal (%): 100%
  Population Pyknosed Nuclei (%): 31% and 21%
  Population Tubulin-Different-Phenotype (%): 56% and 38%
U2OS; [6]
  Population Apoptotic (%): 100% and 95%
  Population Fragmented Nuclei (%): 9% and 12%
  Population Healthy Nuclei (%): 19% and 12%
  Population Hoechst High Intensity Objects (%): 4%
  Population Membrane Permeable-Phenotype (%): 100% and 95%
  Population Mitochondria Different-Phenotype (%): 50% and 70%
  Population Mitotic Cells (%): 0% and 4%
  Population Normal (%): 95%
  Population Pyknosed Nuclei (%): 70% and 74%
  Population Tubulin-Different-Phenotype (%): 100% and 95%
